Measurements: ChEMBL document CHEMBL3797027, “Potent anti-proliferative actions of a non-diuretic glucosamine derivative of ethacrynic acid” (Bioorg Med Chem Lett, 2016)
Activity calls are given as the source filed them. The calls are words filed in the database; no cut-off is given here.

Columns and labels:
[1] = system: HCT-116; test: Induction of ROS generation in human HCT116 cells at 20 and 40 uM incubated for 3 hrs after pre-incubation with 3 mM NAC for 1 hr by DCFDA staining based flow cytometry; format: functional, cell-based
In short: (§1)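 Cells were exposed for 3 h to compound, or to 25 µM H2O2 as positive control. Where indicated, 3 mM N-acetylcysteine was given 1 h before treatment. Pellets were stained with DCF-DA for 30 min, and intracellular ROS was read as fluorescence shift by flow cytometry against untreated controls.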

[2] = system: MDA-MB-231; test: Induction of ROS generation in human MDA-MB-231 cells at 20 and 40 uM incubated for 3 hrs after pre-incubation with 3 mM NAC for 1 hr by DCFDA staining based flow cytometry; format: functional, cell-based; in short: as §1
[3] = system: HCT-116; test: Induction of ROS generation in human HCT116 cells at 20 and 40 uM incubated for 3 hrs by DCFDA staining based fluorescence microscopy; format: functional, cell-based
In short: (§2)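 After 3 h exposure at different concentrations, DCFH-DA fluorescence was imaged by fluorescence microscopy. H2O2 (25 µM) served as positive control. In some wells, cells were pretreated with 3 mM N-acetylcysteine before compound addition.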

[4] = system: NCI-H1299; test: Induction of ROS generation in human H1299 cells at 20 and 40 uM incubated for 3 hrs after pre-incubation with 3 mM NAC for 1 hr by DCFDA staining based fluorescence microscopy; format: functional, cell-based; in short: as §2
[5] = system: MDA-MB-231; test: Induction of ROS generation in human MDA-MB-231 cells at 20 and 40 uM incubated for 3 hrs after pre-incubation with 3 mM NAC for 1 hr by DCFDA staining based fluorescence microscopy; format: functional, cell-based; in short: as §2
[6] = system: NCI-H1299; test: Increase in p21 (waf1/cip1) protein expression in p53 deficient human H1299 cells at 10 to 40 uM by Western blot method; format: functional, cell-based
In short: (§3)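 H1299 (p53-null), HCT116 (p53 wild type) and MDA-MB-231 (p53 mutant) cells were treated, then lysates were immunoblotted for p53, p21, PUMA and PARP. β-Actin served as loading control.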

[7] = system: NCI-H1299; test: Increase in PUMA protein expression in p53 deficient human H1299 cells at 10 to 40 uM by Western blot method; format: functional, cell-based; in short: as §3
[8] = system: NCI-H1299; test: Increase in cleaved PARP protein expression in p53 deficient human H1299 cells at 10 to 40 uM by Western blot method; format: functional, cell-based; in short: as §3
[9] = system: HCT-116; test: Increase in p53 protein expression in wild type p53 expressing human HCT116 cells at 10 to 40 uM by Western blot method; format: functional, cell-based; in short: as §3
[10] = system: HCT-116; test: Increase in cleaved PARP protein expression in wild type p53 expressing human HCT116 cells at 10 to 40 uM by Western blot method; format: functional, cell-based; in short: as §3
[11] = system: HCT-116; test: Induction of cell cycle arrest in wild type p53 expressing human HCT116 cells assessed as accumulation at G2/M phase incubated for 24 hrs by propidium iodide staining based flow cytometry; format: functional
[12] = system: MDA-MB-231; test: Induction of cell cycle arrest in p53 mutant expressing human MDA-MB-231 cells assessed as accumulation at G2/M phase incubated for 24 hrs by propidium iodide staining based flow cytometry; format: functional
[13] = system: Mus musculus; test: Toxicity in mouse assessed as induction of lethargy at 120 mg/kg/week for 2 weeks; format: organism-based; details: in vivo, 336 h
[14] = system: Mus musculus; test: Toxicity in mouse assessed as induction of paralysis at 120 mg/kg/week for 2 weeks; format: organism-based; details: in vivo, 336 h
[15] = system: Mus musculus; test: Toxicity in mouse assessed as induction of stress at 120 mg/kg/week for 2 weeks; format: organism-based; details: in vivo, 336 h
[16] = system: Mus musculus; test: Toxicity in mouse assessed as induction of weight loss at 120 mg/kg/week for 2 weeks; format: organism-based; details: in vivo, 336 h
[17] = Cytotoxic activity against human H1299 cells assessed as inhibition of cell proliferation incubated for 72 hrs by MTT assay; format: functional, cell-based; details: NCI-H1299, 72 h
In short: (§4)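 MTT cell survival assay. IC50 is the concentration that inhibits tumour cell proliferation by 50%, read from cell survival curves. Values are given as mean ± SD of three independent experiments.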

[18] = Cytotoxic activity against human SKBR3 cells assessed as inhibition of cell proliferation incubated for 72 hrs by MTT assay; format: functional, cell-based; details: SK-BR-3, 72 h; in short: as §4
[19] = system: MCF7; test: Cytotoxic activity against human MCF7 cells assessed as inhibition of cell proliferation incubated for 72 hrs by MTT assay; format: functional, cell-based; details: MCF7, 72 h; in short: as §4
[20] = Cytotoxic activity against human HCT116 cells assessed as inhibition of cell proliferation incubated for 72 hrs by MTT assay; format: functional, cell-based; details: HCT-116, 72 h; in short: as §4
[21] = Potency index, ratio of IC50 for ethacrynic acid to IC50 for test compound for cytotoxic activity against human SF188 cells assessed as inhibition of cell proliferation incubated for 72 hrs by MTT assay; format: functional, SF-188
[22] = system: MDA-MB-231; test: Potency index, ratio of IC50 for ethacrynic acid to IC50 for test compound for cytotoxic activity against human MDA-MB-231 cells assessed as inhibition of cell proliferation incubated for 72 hrs by MTT assay; format: functional
[23] = system: HT-29; test: Potency index, ratio of IC50 for ethacrynic acid to IC50 for test compound for cytotoxic activity against human HT-29 cells assessed as inhibition of cell proliferation incubated for 72 hrs by MTT assay; format: functional
In short: (§5)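 Index is the reference IC50 divided by the test IC50. Both IC50s were taken from MTT cell survival curves, each as mean ± SD of three independent experiments.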

[24] = Potency index, ratio of IC50 for ethacrynic acid to IC50 for test compound for cytotoxic activity against human HCT116 cells assessed as inhibition of cell proliferation incubated for 72 hrs by MTT assay; format: functional, HCT-116; in short: as §5
[25] = Potency index, ratio of IC50 for ethacrynic acid to IC50 for test compound for cytotoxic activity against human HT1080 cells assessed as inhibition of cell proliferation incubated for 72 hrs by MTT assay; format: functional, HT-1080; in short: as §5
[26] = system: HCT-116; test: Reduction in cellular total thiol levels in human HCT116 cells at 40 uM incubated for 3 hrs by Ellman's reagent based assay; format: functional
In short: (§6)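 Cells exposed to 0–40 µM compound for 3 h, then trypsinized. Total thiols in cell extracts were quantified with Ellman's reagent.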

[27] = system: MDA-MB-231; test: Reduction in cellular total thiol levels in human MDA-MB-231 cells incubated for 3 hrs by Ellman's reagent based assay; format: functional, cell-based; in short: as §6
[28] = system: HCT-116; test: Reduction in cellular total thiol levels in human HCT116 cells incubated for 3 hrs by Ellman's reagent based assay; format: functional, cell-based; in short: as §6
[29] = system: NCI-H1299; test: Reduction in cellular total thiol levels in human H1299 cells incubated for 3 hrs by Ellman's reagent based assay; format: functional, cell-based; in short: as §6
[30] = system: NCI-H1299; test: Induction of ROS generation in human H1299 cells at 20 and 40 uM incubated for 3 hrs by DCFDA staining based flow cytometry; format: functional, cell-based; in short: as §1
[31] = target: Glutathione S-transferase P (Homo sapiens) (UniProt P09211); test: Inhibition of GSTP1 in human MDA-MB-231 cells assessed as reduction in GST-pi activity pre-incubated for 3 hrs followed by chlorodinitrobenzene and reduced glutathione addition by photometric assay
Glutathione S-transferase P (Homo sapiens), sequence (P09211 2-210 limits assumed): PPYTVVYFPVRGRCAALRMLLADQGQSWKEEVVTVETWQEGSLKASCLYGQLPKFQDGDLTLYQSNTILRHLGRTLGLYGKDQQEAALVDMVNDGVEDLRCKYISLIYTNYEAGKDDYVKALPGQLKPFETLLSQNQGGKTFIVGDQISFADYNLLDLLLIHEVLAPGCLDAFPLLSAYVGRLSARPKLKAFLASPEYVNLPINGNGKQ

[32] = target: Glutathione S-transferase P (Homo sapiens) (UniProt P09211); test: Inhibition of GSTP1 in human HCT116 cells assessed as reduction in GST-pi activity at 50 uM pre-incubated for 3 hrs followed by chlorodinitrobenzene and reduced glutathione addition by photometric assay; details: HCT-116

## C=C(CC)C(=O)c1ccc(OCC(=O)N[C@@H]2[C@@H](O)[C@H](O)[C@@H](CO)O[C@H]2O)c(Cl)c1Cl
[1]
  Activity: inactive
[2]
  Activity: inactive
[3]
  Activity: Active
[4]
  Activity: inactive
[5]
  Activity: inactive
[6]
  Activity: Active
[7]
  Activity: Active
[8]
  Activity: Active
[9]
  Activity: Active
[10]
  Activity: Active
[11]
  Activity: Dose-dependent effect
[12]
  Activity: Dose-dependent effect
[13]
  Activity: Non-toxic
[14]
  Activity: Non-toxic
[15]
  Activity: Non-toxic
[16]
  Activity: Non-toxic
[17]
  IC50: 11.5 µM
[18]
  IC50: 16.1 µM
[19]
  IC50: 10.1 µM
[20]
  IC50: 10.3 µM
[21]
  Ratio IC50: 3
[22]
  Ratio IC50: 3
[23]
  Ratio IC50: 3
[24]
  Ratio IC50: 3
[25]
  Ratio IC50: 3
[26]
  Imax: 58%
[27]
  Activity: Dose-dependent effect
[28]
  Activity: Dose-dependent effect
[29]
  Activity: Dose-dependent effect
[30]
  Activity: Active
[31]
  Activity: Dose-dependent effect
[32]
  Imax: 60%
